This is an account of results in ChEMBL document CHEMBL4376818, “Discovery of Novel Pyrazolo-pyridone DCN1 Inhibitors Controlling Cullin Neddylation” (J Med Chem, 2019).

The target of data set [1] is DCN1-like protein 1/NEDD8-conjugating enzyme Ubc12 (Homo sapiens, UniProt Q96GG9). Briefly: Inhibition of biotinylated DCN1 (unknown origin) - AlexaFluor488 labelled UBE2M (unknown origin) protein-protein interaction after 1 hr by TR-FRET assay.
Data set [2] can be described thus: Half life in mouse microsomes at 0.8 uM. Type of data set: ADME, Microsome. Summed up: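 Oxidative metabolic stability in murine liver microsomes, drug at 0.8 µM. Half-life is reported as mean ± SD from at least one independent experiment run in triplicate.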
Data set [3] has as its system BJ. Nature of the data set: Cytotoxicity against human BJ cells assessed as cell growth inhibition after 72 hrs by Celltiter-Glo assay. The format is cell-based. Summed up: (§1)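 Cells were seeded overnight at 37 °C, 5% CO2, at densities validated for logarithmic growth (BJ 1000 cells/well, HCC95 600 cells/well), then treated with ten 3-fold serial dilutions from DMSO stocks for 72 h. […] Fit on a semi-log plot; ≥3 technical and 2 biological replicates.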

Data set [4] is described as follows: Kinetic aqueous solubility of compound at pH 7.4. Type of data set: physicochemical. Conditions: buffer, read-out: Kinetic_solubility. The procedure, abridged: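 Kinetic aqueous solubility was measured in pH 7.4 buffer. Values are reported as means ± standard deviation from at least one independent experiment run in triplicate.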
Data set [5] relates to HCC95. Nature of the data set: Cytotoxicity against human HCC95 cells overexpressing DCN1 assessed as cell growth inhibition after 72 hrs by Celltiter-Glo assay. The format is cell-based. The conditions noted are these: HCC95, 72 h. The procedure, abridged:
as §1

For data set [6], the system named is HCC95. Nature of the data set: Induction of ROS generation in human HCC95 cells at 30 uM after 5 hrs by H2DCFDA dye based fluorescence assay. Type of data set: functional, cell-based. Summed up:
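HCC95 cells were seeded at 25,000 cells/well and incubated overnight. They were PBS-washed, loaded with DCFDA for 45 min at 37 °C in the dark, washed twice, then exposed to compound in buffer for 5 h at 37 °C in the dark. Fluorescence was read at Ex/Em 485/535 nm.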

The target of data set [7] is T1, DCN1-like protein 3 (Homo sapiens) (UniProt Q8IWE4).
T1 sequence (whole entry): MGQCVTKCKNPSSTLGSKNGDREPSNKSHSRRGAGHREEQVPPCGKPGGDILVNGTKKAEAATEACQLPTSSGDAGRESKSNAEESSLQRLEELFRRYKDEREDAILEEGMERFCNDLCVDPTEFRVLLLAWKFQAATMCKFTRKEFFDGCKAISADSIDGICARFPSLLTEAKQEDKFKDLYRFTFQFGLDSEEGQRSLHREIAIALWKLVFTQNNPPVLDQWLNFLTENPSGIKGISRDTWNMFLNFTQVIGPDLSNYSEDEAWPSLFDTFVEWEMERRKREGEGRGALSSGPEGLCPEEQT
Nature of the data set: Inhibition of DCN3 (unknown origin) assessed as decrease in DCN1-stimulated NEDD8 transfer from UBE2M to CUL2 at 120 uM after 10 sec by pulse-chase assay.

For data set [8], the target named is DCN1-like protein 2 (Homo sapiens) (UniProt Q6PH85). Briefly: Inhibition of DCN2 (unknown origin) assessed as decrease in DCN1-stimulated NEDD8 transfer from UBE2M to CUL2 at 10 uM after 10 sec by pulse-chase assay.
Chain of DCN1-like protein 2 (Homo sapiens) (Q6PH85 whole entry): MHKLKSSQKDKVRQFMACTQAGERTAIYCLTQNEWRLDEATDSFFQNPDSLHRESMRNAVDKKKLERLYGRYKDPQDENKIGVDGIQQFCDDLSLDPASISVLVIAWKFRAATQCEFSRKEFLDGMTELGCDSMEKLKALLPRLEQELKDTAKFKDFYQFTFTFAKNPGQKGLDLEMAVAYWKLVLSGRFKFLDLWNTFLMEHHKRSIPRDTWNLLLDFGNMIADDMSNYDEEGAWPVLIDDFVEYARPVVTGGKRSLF
Data set [9] addresses T2, DCN1-like protein 4 (Homo sapiens) (UniProt Q92564).
T2 sequence (whole entry): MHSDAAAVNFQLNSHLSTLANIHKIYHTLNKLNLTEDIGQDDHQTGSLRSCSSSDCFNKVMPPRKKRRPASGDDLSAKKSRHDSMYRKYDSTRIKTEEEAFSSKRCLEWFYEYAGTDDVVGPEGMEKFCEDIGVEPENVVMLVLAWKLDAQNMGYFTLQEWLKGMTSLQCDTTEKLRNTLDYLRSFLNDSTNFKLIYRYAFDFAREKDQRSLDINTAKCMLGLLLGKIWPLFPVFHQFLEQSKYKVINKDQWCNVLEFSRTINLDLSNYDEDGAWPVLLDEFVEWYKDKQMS
Briefly: Inhibition of DCN4 (unknown origin) assessed as decrease in DCN1-stimulated NEDD8 transfer from UBE2M to CUL2 at 60 uM after 10 sec by pulse-chase assay.

In data set [10] the target is T3, DCN1-like protein 5 (Homo sapiens) (UniProt Q9BTE7).
T3 sequence (whole entry): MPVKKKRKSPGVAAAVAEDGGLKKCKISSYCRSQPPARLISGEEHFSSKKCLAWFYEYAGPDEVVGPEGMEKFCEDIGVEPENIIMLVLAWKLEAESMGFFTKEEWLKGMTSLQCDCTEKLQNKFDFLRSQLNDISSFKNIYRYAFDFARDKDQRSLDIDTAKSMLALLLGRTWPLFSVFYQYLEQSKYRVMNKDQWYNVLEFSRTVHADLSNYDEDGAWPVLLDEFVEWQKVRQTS
Briefly: Inhibition of DCN5 (unknown origin) assessed as decrease in DCN1-stimulated NEDD8 transfer from UBE2M to CUL2 at 60 uM after 10 sec by pulse-chase assay.

Values after ≈ are worked out from the molar mass of the structure shown. Active and inactive are the calls of the source. No cut-off for these calls is given here.

Chain of DCN1-like protein 1/NEDD8-conjugating enzyme Ubc12 (Q96GG9 whole entry): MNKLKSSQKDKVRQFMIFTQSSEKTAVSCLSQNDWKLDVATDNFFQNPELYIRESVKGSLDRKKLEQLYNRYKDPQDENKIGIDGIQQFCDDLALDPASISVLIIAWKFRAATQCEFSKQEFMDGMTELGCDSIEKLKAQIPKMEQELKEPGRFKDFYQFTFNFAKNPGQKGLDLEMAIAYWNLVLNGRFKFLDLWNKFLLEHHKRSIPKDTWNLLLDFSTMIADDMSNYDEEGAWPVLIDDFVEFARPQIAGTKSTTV
Chain of DCN1-like protein 1/NEDD8-conjugating enzyme Ubc12 (P61081 whole entry, further chain): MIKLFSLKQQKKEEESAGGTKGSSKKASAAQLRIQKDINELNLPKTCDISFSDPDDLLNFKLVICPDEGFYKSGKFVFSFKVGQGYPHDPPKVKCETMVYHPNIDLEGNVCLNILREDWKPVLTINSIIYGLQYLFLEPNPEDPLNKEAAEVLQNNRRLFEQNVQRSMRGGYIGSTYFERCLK

In the case of `Cc1ccc(C(=O)N[C@@H]2C(=O)Nc3c(c(C)nn3-c3ccccc3)[C@@H]2c2ccc(F)cc2)cc1`, in [1], the IC50 was above 15 µM.
As for `CCC(C)n1nc(C)c2c1NC(=O)[C@@H](NC(=O)c1cccc(C)c1)[C@H]2c1ccc(F)cc1` (stereo in doubt; 22a), half-maximal inhibition in data set [1] (IC50) was put at 0.7 µM.
Turning to `Cc1cccc(C(=O)N[C@@H]2C(=O)Nc3c(c(C)nn3-c3ccccc3)[C@@H]2c2ccccc2)c1`, the IC50 in [1] came to 4 µM.
Compound `CCn1nc(C)c2c1NC(=O)[C@@H](NC(=O)c1cccc(C)c1)[C@H]2c1ccc(F)cc1` (racemic) showed a half-life at 0.8 µM in data set [2] of 36 min. Further, the EC50 in [3] and in data set [5] was above 25 µM throughout. Further, in data set [4], the solubility kinetic is 92.8 µM (≈ 37.7 µg/mL).
Regarding `Cc1cccc(C(=O)N[C@@H]2C(=O)Nc3c(c(C)nn3C3CCCC3)[C@@H]2c2ccc(F)cc2)c1` (racemic), the concentration for half-maximal inhibition (IC50) in data set [1] was determined as 0.3 µM. Further, the half-life at 0.8 µM in data set [2] was 30 min. In addition, the EC50 in data set [3] and in data set [5] was above 25 µM each time. Also, in data set [4], the solubility kinetic was determined as 17.1 µM (≈ 7.64 µg/mL).
The compound `Cc1cccc(C(=O)N[C@@H]2C(=O)Nc3c(c(C)nn3-c3ccccc3)[C@@H]2c2cccnc2)c1` gave an IC50 in [1] above 15 µM.
Consider `CC(=O)CN1C(=O)[C@@H](NC(=O)c2cccc(C)c2)[C@@H](c2ccc(F)cc2)c2c(C)nn(-c3ccccc3)c21`, for which half-maximal inhibition in data set [1] (IC50) was put at 7.1 µM.
As to `CCC[C@H]1c2c(C)nn(-c3ccccc3)c2NC(=O)[C@H]1NC(=O)c1cccc(C)c1`, the midpoint of inhibition in data set [1], the IC50, lay at 3.1 µM.
On to `Cc1nn(-c2ccccc2)c2c1[C@H](c1ccc(F)cc1)[C@H](NC(=O)c1cccc(I)c1)C(=O)N2`, for which half-maximal inhibition in data set [1] (IC50) required 7.1 µM.
Compound `Cc1nn(-c2ccccc2)c2c1[C@H](c1ccc(F)cc1)[C@H](NC(=O)c1ccccc1)C(=O)N2` returned an IC50 in [1] of 13 µM.
As for `CCN1C(=O)[C@@H](NC(=O)c2cccc(C)c2)[C@@H](c2ccc(F)cc2)c2c(C)nn(C3CCCC3)c21`, the IC50 in data set [1] was 0.8 µM.
In [1], `Cc1cccc(C(=O)N[C@@H]2C(=O)N(C)c3c(c(C)nn3C(C)(C)C)[C@@H]2c2ccc(F)cc2)c1` had an IC50 of 2.3 µM.
`Cc1cccc(C(=O)N[C@@H]2C(=O)Nc3c(c(C)nn3C3CC3)[C@@H]2c2ccc(F)cc2)c1` yielded an IC50 in data set [1] of 2 µM.
Same read-out and setting: the figure for `Cc1cccc(C(=O)N[C@@H]2C(=O)Nc3c(c(C)nn3C(C)(C)C)[C@@H]2c2ccc(F)cc2)c1` is 0.5 µM; for `Cc1cccc(C(=O)N[C@@H]2C(=O)Nc3n[nH]c(C)c3[C@@H]2c2ccc(F)cc2)c1` it is above 15 µM; for `Cc1cccc(C(=O)N[C@@H]2C(=O)Nc3c(c(C)nn3Cc3ccccc3)[C@@H]2c2ccc(F)cc2)c1` it is above 15 µM.
In the case of `Cc1cccc(C(=O)N[C@@H]2C(=O)Nc3c(c(C)nn3-c3ccccc3)[C@@H]2c2ccc(F)cc2)c1` (racemic), half-maximal inhibition in [1] (IC50) required 1.4 µM. In [2], the half-life at 0.8 µM was 66 min. In addition, the EC50 in [3] and in [5] was above 25 µM each time. In data set [4], the solubility kinetic stood at 5.5 µM (≈ 2.5 µg/mL).
The compound `Cc1cccc(C(=O)N[C@@H]2C(=O)Nc3c(c(C)nn3-c3ccccc3)[C@@H]2c2ccc(F)nc2)c1` came in with an IC50 in data set [1] of 3.5 µM.
As for `CCN1C(=O)[C@@H](NC(=O)c2cccc(C)c2)[C@@H](c2ccc(F)cc2)c2c(C)nn(C3CC3)c21` (racemic), in [1], the IC50 was 0.2 µM. This compound came in with a half-life at 0.8 µM in [2] below 6 min. Besides, the EC50 in data set [3] and in data set [5] was above 25 µM throughout. In addition, in data set [4], the solubility kinetic stood at 46.1 µM (≈ 20.6 µg/mL).
`CCC(C)n1nc(C)c2c1NC(=O)[C@@H](NC(=O)c1cccc(C)c1)[C@H]2c1ccc(F)cc1` (stereo in doubt; 22b) registered an IC50 in data set [1] of 0.6 µM.
On the same count and under the same terms, the result for `Cc1cccc(C(=O)N[C@@H]2C(=O)N(C(C)C)c3c(c(C)nn3-c3ccccc3)[C@@H]2c2ccc(F)cc2)c1` reads 4.1 µM; that for `Cc1cncc(C(=O)N[C@@H]2C(=O)Nc3c(c(C)nn3-c3ccccc3)[C@@H]2c2ccc(F)cc2)c1`, above 15 µM.
With `Cc1cccc(C(=O)N[C@@H]2C(=O)Nc3c(c(C)nn3-c3ccccc3)[C@@H]2c2cccc(F)c2)c1`, the IC50 in data set [1] amounted to 7.1 µM.
`Cc1nn(-c2ccccc2)c2c1[C@H](c1ccc(F)cc1)[C@H](NC(=O)c1ccc(Cl)c(Cl)c1)C(=O)N2` displayed an IC50 in data set [1] above 15 µM.
On to `CCOC1=Nc2c(c(C)nn2-c2ccccc2)[C@H](c2ccc(F)cc2)[C@@H]1NC(=O)c1cccc(C)c1`, for which the EC50 in data set [3] and in data set [5] was above 25 µM each time.
`Cc1ccc([C@H]2c3c(C)nn(-c4ccccc4)c3NC(=O)[C@H]2NC(=O)c2cccc(C)c2)cc1` (relative stereo): in data set [1], inhibition was half-maximal at 5.1 µM (IC50). The compound also gave a half-life at 0.8 µM in [2] of 18 min. Further, the EC50 in data set [3] and in [5] was above 25 µM throughout. Also, the solubility kinetic in [4] stood at 1.1 µM (≈ 0.496 µg/mL).
In the case of `CCCN1C(=O)[C@@H](NC(=O)c2cccc(C)c2)[C@@H](c2ccc(F)cc2)c2c1nn(CCC)c2C`, the EC50 in data set [3] and in data set [5] was above 25 µM each time.
As for `CCCCN1CCC(N(Cc2ccccc2)C(=O)Nc2ccc(Cl)c(Cl)c2)CC1`, the result in [6] was inactive.
In the case of `Cc1nn(-c2ccccc2)c2c1[C@H](c1ccc(F)cc1)[C@H](NC(=O)c1cccc(C(C)(C)C)c1)C(=O)N2`, the IC50 in data set [1] was above 15 µM.
For `CC(=O)N1C(=O)[C@@H](NC(=O)c2cccc(C)c2)[C@@H](c2ccc(F)cc2)c2c(C)nn(-c3ccccc3)c21`, half-maximal inhibition in [1] (IC50) required 5.6 µM.
As to `CCN1C(=O)[C@@H](NC(=O)c2cccc(C)c2)[C@@H](c2ccc(F)cc2)c2c(C)nn(-c3ccccc3)c21` (relative stereo), the inhibition result in data set [7], in data set [9] and in data set [10] was “inactive” in each case. Also, the inhibition result in [8] is “Active”. Also, in [6], the outcome was inactive. Further, the EC50 in data set [3] and in data set [5] was above 25 µM each time.
As to `Cc1cccc(C(=O)N[C@H]2C(=O)Nc3c(c(C)nn3-c3ccccc3)[C@@H]2c2ccc(F)cc2)c1` (racemic), in data set [6], the outcome was inactive. Also, the EC50 in [3] and in data set [5] was above 25 µM each time.
Regarding `Cc1cccc(C(=O)N[C@@H]2C(=O)Nc3c(c(C)nn3-c3ccccn3)[C@@H]2c2ccc(F)cc2)c1`, the IC50 in [1] is above 15 µM.
Compound `CCCn1nc(C)c2c1N(CC)C(=O)[C@@H](NC(=O)c1cccc(C)c1)[C@H]2c1ccc(F)cc1` (racemic) registered an IC50 in data set [1] of 0.2 µM. Moreover, in data set [2], the half-life at 0.8 µM is below 6 min. The EC50 in data set [3] and in [5] was above 25 µM in each case. Further, the solubility kinetic in data set [4] amounted to 10.9 µM (≈ 4.89 µg/mL).
For the compound `Cc1cccc(C(=O)N[C@@H]2C(=O)Nc3c(c(C)nn3-c3ccccc3)[C@@H]2Cc2ccccc2)c1`, 3 µM corresponded to half-maximal inhibition in [1] (IC50).
Consider `Cc1ccccc1C(=O)N[C@@H]1C(=O)Nc2c(c(C)nn2-c2ccccc2)[C@@H]1c1ccc(F)cc1`, for which, in [1], the IC50 was above 15 µM.
Turning to `Cc1cccc(C(=O)N[C@@H]2C(=O)Nc3c(c(C)nn3-c3ccccc3)[C@@H]2C2CCCCC2)c1`, the IC50 in data set [1] is 1.3 µM.
Compound `CCCn1nc(C)c2c1NC(=O)[C@@H](NC(=O)c1cccc(C)c1)[C@H]2c1ccc(F)cc1` displayed an IC50 in data set [1] of 1.2 µM.

Usually IC50 stands for the concentration at which inhibition is half-maximal. A lower IC50 goes with higher potency. Broadly, the half-life is the time in which the quantity being followed falls by half. Read a low half-life as fast loss. By EC50 is commonly meant the concentration that produces a half-maximal response.
